The record followed here is ChEMBL document CHEMBL3098067, “Novel di-tertiary-butyl phenylhydrazones as dual cyclooxygenase-2/5-lipoxygenase inhibitors: synthesis, COX/LOX inhibition, molecular modeling, and insights into their cytotoxicities” (Bioorg Med Chem Lett, 2014).

Assay [1] in a line: Cytotoxicity against COX-2 positive human HCA-7 cells transfected with CD44v6shRNA assessed as growth inhibition after 48 hrs by MTT assay. Format: functional, cell-based. The settings on record: HCA-7, 48 h.
Assay [2] has as its target T1, Prostaglandin G/H synthase 1 (Ovis aries, UniProt P05979).
T1 sequence (P05979 whole entry): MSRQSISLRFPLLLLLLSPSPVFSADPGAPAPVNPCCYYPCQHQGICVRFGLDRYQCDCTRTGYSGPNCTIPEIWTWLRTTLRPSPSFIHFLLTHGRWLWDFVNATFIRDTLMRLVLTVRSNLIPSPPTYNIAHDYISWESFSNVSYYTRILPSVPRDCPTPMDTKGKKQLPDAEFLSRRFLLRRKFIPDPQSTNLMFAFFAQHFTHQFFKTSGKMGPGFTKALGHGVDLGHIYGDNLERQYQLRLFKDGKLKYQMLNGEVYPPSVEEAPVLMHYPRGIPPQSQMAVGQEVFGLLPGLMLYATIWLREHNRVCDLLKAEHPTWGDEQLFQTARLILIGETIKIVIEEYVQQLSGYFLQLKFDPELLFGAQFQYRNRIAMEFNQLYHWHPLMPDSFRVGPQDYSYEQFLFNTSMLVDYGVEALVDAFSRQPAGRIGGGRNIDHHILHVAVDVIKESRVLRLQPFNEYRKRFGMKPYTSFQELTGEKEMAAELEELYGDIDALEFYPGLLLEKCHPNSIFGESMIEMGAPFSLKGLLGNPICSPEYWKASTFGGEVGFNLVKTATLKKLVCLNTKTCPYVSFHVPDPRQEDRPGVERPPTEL
As to the kind of experiment: Inhibition of ram seminal vesicle COX-1 assessed as conversion of arachidonic acid to PGH2. In a few lines:
(§1)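 Assays used enzyme immobilized in ELISA plates, with activity read by ELISA. IC50 values are given in µM.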

Assay [3] deals with HT-29. As to the kind of experiment: Cytotoxicity against COX-2 positive human HT-29 cells transfected with CD44v6shRNA assessed as growth inhibition after 48 hrs by MTT assay. Particulars: HT-29, 48 h. Type of assay: functional, cell-based.
For assay [4], the system named is HCA-7. Put plainly: Inhibition of hyaluronan-induced CD44v6 in human HCA-7 cells transfected with Has2cDNA assessed as downregulation of COX-1 protein expression at 50 uM after 24 hrs by Western blotting analysis. Format: cell-based. In a few lines: (§2)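 HCA7 cells were transiently transfected with Has2 cDNA, grown 72 h, then treated for 24 h. Western blots were probed for CD44v6, COX-1, COX-2 and 5-LOX, with longer exposures used to show COX-2 and 5-LOX. The same blot was reprobed for β-tubulin as a loading control.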

The subject of assay [5] is HCA-7. Put plainly: Inhibition of hyaluronan-induced CD44v6 in human HCA-7 cells transfected with Has2cDNA assessed as downregulation of COX-2 protein expression at 50 uM after 24 hrs by Western blotting analysis. Type of assay: cell-based. In a few lines:
as §2

A short description of assay [6]: Cytotoxicity against COX-2 positive mouse APC10.1 cells overexpressing HAS-2 assessed as growth inhibition by CellTiter-96 AQueous assay. Format: functional, cell-based.
The subject of assay [7] is SW480. Put plainly: Cytotoxicity against COX-2 negative human SW480 cells assessed as growth inhibition by CellTiter-96 AQueous assay. Type of assay: functional, cell-based.
A short description of assay [8]: Cytotoxicity against COX-2 positive human HCA-7 cells assessed as growth inhibition by CellTiter-96 AQueous assay. Format: functional, cell-based.
Assay [9] concerns HT-29. As to the kind of experiment: Cytotoxicity against COX-2 positive human HT-29 cells assessed as growth inhibition by CellTiter-96 AQueous assay. Format: functional, cell-based.
A short description of assay [10]: Cytotoxicity against COX-2 positive mouse APC10.1 cells transfected with CD44v6shRNA overexpressing HAS-2 assessed as growth inhibition after 48 hrs by MTT assay. Format: functional, cell-based.
The test system of assay [11] is HCA-7. Put plainly: Inhibition of hyaluronan-induced CD44v6 in human HCA-7 cells transfected with Has2cDNA assessed as downregulation of 5-LOX protein expression at 50 uM after 24 hrs by Western blotting analysis. Type of assay: cell-based. In a few lines: as §2
Assay [12] has as its system HCA-7. As to the kind of experiment: Cytotoxicity against human HCA-7 cells expressing COX-2, 5-LOX, CD44v6 assessed as growth inhibition after 24 hrs by MTT assay. Type of assay: functional, cell-based. In a few lines:
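HCA7 and HIEC6 cells were exposed to a range of test concentrations for 24 h. Cytotoxicity was read by MTT assay and expressed as percent growth inhibition, with untreated cells set to 0% inhibition.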

The subject of assay [13] is HCA-7. Put plainly: Inhibition of hyaluronan-induced CD44v6 in human HCA-7 cells transfected with Has2cDNA assessed as downregulation of 5-LOX protein expression at 5 uM after 24 hrs by Western blotting analysis. Format: cell-based. In a few lines:
as §2

The subject of assay [14] is HT-29. As to the kind of experiment: Ratio of IC50 for COX-2 positive human HT-29 cells to IC50 for COX-2 positive human HT-29 cells transfected with CD44v6shRNA. Type of assay: functional.
Assay [15] concerns HCA-7. As to the kind of experiment: Inhibition of hyaluronan-induced CD44v6 in human HCA-7 cells transfected with Has2cDNA assessed as downregulation of COX-2 protein expression at 5 uM after 24 hrs by Western blotting analysis. Format: cell-based. In a few lines: as §2
A short description of assay [16]: Ratio of IC50 for COX-2 positive mouse APC10.1 cells overexpressing HAS-2 to IC50 for COX-2 positive mouse APC10.1 cells transfected with CD44v6shRNA overexpressing HAS-2. Type of assay: functional.
Assay [17] has as its target T2, Prostaglandin G/H synthase 2 (Homo sapiens, UniProt P35354).
T2 sequence (P35354 whole entry): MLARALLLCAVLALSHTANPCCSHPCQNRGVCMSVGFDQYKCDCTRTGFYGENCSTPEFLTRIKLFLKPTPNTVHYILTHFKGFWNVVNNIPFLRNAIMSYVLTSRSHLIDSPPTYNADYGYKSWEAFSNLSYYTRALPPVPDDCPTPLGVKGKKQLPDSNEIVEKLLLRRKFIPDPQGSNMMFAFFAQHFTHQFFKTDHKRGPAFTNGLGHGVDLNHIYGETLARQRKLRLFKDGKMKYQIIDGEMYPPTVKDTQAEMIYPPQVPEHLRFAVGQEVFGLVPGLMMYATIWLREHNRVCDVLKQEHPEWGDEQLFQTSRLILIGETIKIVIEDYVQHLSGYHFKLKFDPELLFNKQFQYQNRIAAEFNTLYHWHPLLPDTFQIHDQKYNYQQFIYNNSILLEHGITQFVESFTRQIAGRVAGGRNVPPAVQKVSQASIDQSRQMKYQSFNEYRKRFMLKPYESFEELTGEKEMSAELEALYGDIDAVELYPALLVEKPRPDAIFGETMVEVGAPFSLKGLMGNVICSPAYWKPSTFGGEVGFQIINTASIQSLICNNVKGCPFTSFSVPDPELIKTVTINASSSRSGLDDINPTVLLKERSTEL
Put plainly: Inhibition of COX-2 (unknown origin) by ELISA.

A short description of assay [18]: Ratio of IC50 for COX-2 positive human HCA-7 cells to IC50 for COX-2 positive human HCA-7 cells transfected with CD44v6shRNA. Type of assay: functional.
Assay [19] in a line: Downregulation of hyaluronan-induced CD44v6 protein expression in human HCA-7 cells transfected with Has2cDNA at 5 uM after 24 hrs by Western blotting analysis. Type of assay: functional, cell-based. In a few lines: as §2
Assay [20] addresses T3, Polyunsaturated fatty acid 5-lipoxygenase (Homo sapiens, UniProt P09917).
T3 sequence (P09917 whole entry): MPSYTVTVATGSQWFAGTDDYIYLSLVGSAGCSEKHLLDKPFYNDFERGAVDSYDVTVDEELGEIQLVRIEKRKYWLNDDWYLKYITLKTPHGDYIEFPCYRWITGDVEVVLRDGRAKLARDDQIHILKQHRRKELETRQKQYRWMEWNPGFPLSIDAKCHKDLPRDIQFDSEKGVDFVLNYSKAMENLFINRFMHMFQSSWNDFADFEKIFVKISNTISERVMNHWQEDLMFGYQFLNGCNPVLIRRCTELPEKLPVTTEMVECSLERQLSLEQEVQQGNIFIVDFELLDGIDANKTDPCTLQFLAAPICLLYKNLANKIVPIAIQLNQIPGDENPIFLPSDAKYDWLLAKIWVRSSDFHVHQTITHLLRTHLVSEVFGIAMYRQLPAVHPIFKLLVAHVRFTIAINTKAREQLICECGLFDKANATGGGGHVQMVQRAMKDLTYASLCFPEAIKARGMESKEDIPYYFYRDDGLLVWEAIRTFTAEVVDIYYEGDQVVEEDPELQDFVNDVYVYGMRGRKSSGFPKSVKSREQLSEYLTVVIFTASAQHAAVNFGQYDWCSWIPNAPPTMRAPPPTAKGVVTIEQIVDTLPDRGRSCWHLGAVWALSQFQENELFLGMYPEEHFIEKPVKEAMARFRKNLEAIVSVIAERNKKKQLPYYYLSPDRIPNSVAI
As to the kind of experiment: Inhibition of 5-LOX (unknown origin) by ELISA. In a few lines:
as §1

For assay [21], the system named is HCA-7. As to the kind of experiment: Inhibition of hyaluronan-induced CD44v6 in human HCA-7 cells transfected with Has2cDNA assessed as downregulation of COX-1 protein expression at 5 uM after 24 hrs by Western blotting analysis. Type of assay: cell-based. In outline:
as §2

The source made the active and inactive calls. The calls are words filed in the database; no cut-off is given here.

Turning to `CC1(C)Cc2c(-c3ccccc3)c(-c3ccc(Cl)cc3)c(CC(=O)O)n2C1` [LICOFELONE], the IC50 was determined as 18.5 µM in [1]; 0.8 µM in [2]; 21.1 µM in assay [3]; 70.6 µM in assay [6]; 68 µM in assay [7]; 60.9 µM in assay [8]. In addition, the results for the IC50 in [9] and in assay [10] were 67 µM and 23 µM, respectively. For the same molecule, the result in assay [4], in [5] and in [11] was Active.

Regarding `NNC(=O)c1ccccc1O`, the “growth inhibition (GI)” value in assay [12] is “Active”.

As for `CC(C)(C)c1cc(/C=N/NC(=O)c2ccccc2)c(O)c(C(C)(C)C)c1`, the result in [13], in [15], in [19] and in assay [21] was Active. The concentration for half-maximal inhibition (IC50) was determined as 0.56 µM in [1]; 25.5 µM in assay [2]; 0.85 µM in assay [3]; 11.9 µM in [6]; 35.7 µM in assay [7]; 6.49 µM in assay [17]. The IC50 in assay [8] came out at 4.3 µM; in assay [9] it was 5.7 µM; in [10], 1.8 µM; in assay [20] it was 5.88 µM. The “Ratio IC50” value in assay [14] amounted to 6.7; in assay [16], 6.1; in assay [18], 7.7.

With `Cc1ccc(-c2cc(C(F)(F)F)nn2-c2ccc(S(N)(=O)=O)cc2)cc1` [CELECOXIB], the outcome in assay [13], in assay [15] and in [21] was Active. For the same molecule, the half-inhibitory concentration (IC50) came out at 0.75 µM in [1]; 0.7 µM in assay [3]; 13.4 µM in [6]; 6.9 µM in assay [7]; 4.9 µM in assay [8]; 5.7 µM in assay [9]. For the same molecule, in [10], the IC50 came out at 1.3 µM.

Turning to `CC(C)(C)c1cc(C=O)c(O)c(C(C)(C)C)c1`, in assay [12], the “growth inhibition (GI)” value is “Active”.

For `CC(C)(C)c1cc(/C=N/NC(=O)c2cccnc2)c(O)c(C(C)(C)C)c1`, the outcome in assay [13], in assay [15], in assay [19] and in [21] was Active. In addition, the half-inhibitory concentration (IC50) was 0.26 µM in assay [1]; greater than 300 µM in [2]; 0.35 µM in assay [3]; 13.8 µM in assay [6]; 37 µM in assay [7]; 8.8 µM in [17]. In addition, the IC50 is 3.5 µM in assay [8], 4.3 µM in assay [9], 1.9 µM in assay [10] and 5.55 µM in assay [20]. In addition, the “Ratio IC50” value stood at 12 in assay [14], 7.2 in assay [16] and 14 in assay [18].

In the case of `CC(C)(C)c1cc(/C=N/NC(=O)c2ccncc2)c(O)c(C(C)(C)C)c1`, the outcome in [13], in assay [15], in assay [19] and in assay [21] was Active. Moreover, the half-maximal inhibitory concentration (IC50) is 0.76 µM in assay [1]; greater than 300 µM in [2]; 0.71 µM in assay [3]; 18.2 µM in [6]; 33.7 µM in [7]; 7.11 µM in [17]. The IC50 in [8] turned out to be 6.4 µM; in assay [9], 5.8 µM; in assay [10], 3 µM; in assay [20], 6.25 µM. Besides, the results for the “Ratio IC50” value in assay [14], in assay [16] and in assay [18] were 8, 6.1 and 8.4, respectively.
